The target of data set [1] is T1, Peroxisome proliferator-activated receptor alpha (Homo sapiens) (UniProt Q07869).
T1 sequence (whole entry): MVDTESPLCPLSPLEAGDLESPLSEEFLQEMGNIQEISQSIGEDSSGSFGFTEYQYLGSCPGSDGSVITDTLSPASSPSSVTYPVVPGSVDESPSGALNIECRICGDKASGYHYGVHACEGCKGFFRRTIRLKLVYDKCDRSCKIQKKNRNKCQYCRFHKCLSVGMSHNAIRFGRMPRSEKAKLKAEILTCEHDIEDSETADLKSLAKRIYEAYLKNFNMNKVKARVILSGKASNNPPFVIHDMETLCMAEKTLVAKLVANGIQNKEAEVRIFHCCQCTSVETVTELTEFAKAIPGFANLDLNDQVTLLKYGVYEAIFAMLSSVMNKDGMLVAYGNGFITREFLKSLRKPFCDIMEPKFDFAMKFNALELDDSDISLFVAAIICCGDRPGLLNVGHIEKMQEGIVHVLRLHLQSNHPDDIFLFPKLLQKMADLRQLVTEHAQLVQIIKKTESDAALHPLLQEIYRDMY
Put plainly: Transactivation of human GAL4-fused PPARalpha LBD expressed in human HepG2 cells at 1 uM after 24 hrs by dual renilla-luciferase reporter gene assay relative to fenofibrate. The format is cell-based. An outline of the steps: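 HepG2 cells cotransfected with 4xUAS-tk-luc and pBIND-hPPARα. Cells treated 24 h with compound at 1 μM final; fenofibrate 10 μM served as reference and 0.1% DMSO as vehicle. Read-out by reporter gene luciferase assay.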
A general note: In a reporter assay the amount or activity of a reporter protein is the signal.

Data set [2] concerns the target T2, Peroxisome proliferator-activated receptor alpha (Homo sapiens, UniProt Q07869).
T2 sequence (Q07869 whole entry): T1 sequence (whole entry)
In words: Transactivation of human GAL4-fused PPARalpha LBD expressed in human HepG2 cells after 24 hrs by renilla luciferase reporter gene assay. The format is cell-based.

Data set [3] concerns the target T1, Peroxisome proliferator-activated receptor alpha (Homo sapiens). Put plainly: Transactivation of human […] PPARalpha LBD expressed in human HepG2 cells at 1 uM by renilla luciferase reporter gene assay relative to control. The format is cell-based.
Data set [4] concerns the target Peroxisome proliferator-activated receptor alpha (Homo sapiens) (UniProt Q07869). Put plainly: Displacement of fluormone pan-PPAR green from GST-tagged human PPARalpha ligand binding domain after 3 hrs by TR-FRET assay. A general note: In TR-FRET formats the signal depends on donor and acceptor labels being close together.
The nature of data set [5]: Solubility of the compound in pH 7.4 PBS at 100 uM incubated for 10 mins under shaking condition by HPLC analysis. The format is physicochemical. An outline of the steps:
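Aqueous solubility determined in PBS, pH 7.4; reported in μM.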

Data set [6] is described as follows: Apparent permeability from apical to basolateral side in human Caco2 cells at 25 uM measured up to 2 hrs by LC/MS/MS analysis. The format is ADME, cell-based. The note with it: Caco-2. The gist of the method:
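Caco-2 monolayers; permeability measured apical-to-basolateral (A–B) at 25 μM compound, reported as ×10⁻⁶ cm/s.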
Background: Caco-2 cells form a polarised layer with tight junctions and transporters.

A short description of data set [7]: Protein binding in human plasma at 20 uM after 5 hrs by LC/MS/MS analysis. The format is ADME, cell-free. The note with it: 5 h, 20 µM. The gist of the method: (§1)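 Compound at 20 μM incubated with plasma at 37°C for 5 h; percent bound to protein determined. Final DMSO 0.2%.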
A short description of data set [8]: Protein binding in rat plasma at 20 uM after 5 hrs by LC/MS/MS analysis. The format is ADME, cell-free. To be noted: 5 h, 20 µM. An outline of the steps:
as §1

The nature of data set [9]: Metabolic stability in human liver microsomes assessed as parent compound remaining at 0.5 uM after 60 mins in presence of NADPH by LC/MS/MS analysis. To be noted: microsomes, 1 h, 0.5 µM. The format is ADME, Microsome. The gist of the method: (§2)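 Compound at 0.5 μM incubated with liver microsomes at 37°C for 1 h; result given as percent remaining. Final DMSO 0.2%.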

Data set [10] is described as follows: Metabolic stability in rat liver microsomes assessed as parent compound remaining at 0.5 uM after 60 mins in presence of NADPH by LC/MS/MS analysis. The note with it: microsomes, 1 h, 0.5 µM. The format is ADME, Microsome. An outline of the steps:
as §2

Calls of active or inactive are those of the source. The calls are words filed in the database; no cut-off is given here.

By EC50 is commonly meant the concentration at which the effect is half-maximal. Lower therefore signals higher potency in that assay. A word on the solubility: it is the concentration that dissolves in the medium under given conditions. Low readings indicate little dissolved substance, high ones much dissolved substance. One may read the Papp A→B as the apparent permeability from the apical to the basolateral side of a cell layer.

The compound `Cc1cc(C(=O)O)c2c(C)nn(-c3ccccc3)c2n1` displayed an activation relative to fenofibrate in [1] of 13.6.

In turn, `CCc1cc(C(=O)O)c2c(C(C)C)nn(-c3ccc(Cl)cn3)c2n1` returned an activation relative to fenofibrate in data set [1] of 16.2.

For `CC(C)c1nn(-c2ccc(Cl)cc2)c2nc(-c3ccccc3)cc(C(=O)O)c12`, the activation relative to fenofibrate in data set [1] turned out to be 243. The compound also registered an EC50 in data set [2] of 1800 nM.

As to `CC(C)c1nn(-c2cccc(Cl)c2)c2nc(C3CC3)cc(C(=O)O)c12`, the activation relative to fenofibrate in data set [1] came out at 163. In addition, the EC50 in data set [2] was > 1340 nM.

With `CC(C)c1nn(-c2ccc(Cl)cc2)c2nc(C3CC3)cc(C(=O)O)c12`, in data set [1], the activation relative to fenofibrate came to 114. In addition, in data set [2], the EC50 is > 2740 nM.

Compound `CCc1cc(C(=O)O)c2c(C(CC)CC)nn(-c3ccc(F)cc3)c2n1` yielded an activation relative to fenofibrate in data set [1] of 250. In data set [2], this compound registered an EC50 of 1530 nM.

In data set [1], `Cc1cc(C(=O)O)c2c(C(C)(C)C)nn(-c3cccc(Cl)c3)c2n1` came in with an activation relative to fenofibrate of 5.75.

Consider `Cc1cc(C(=O)O)c2c(C3CC3)nn(-c3ccc(Cl)cc3)c2n1`, for which the activation relative to fenofibrate in data set [1] came out at 24.6.

Take `Cc1cc(C(=O)O)c2c(C(C)C)nn(-c3ccc(C(F)(F)F)cc3)c2n1`: in [1], the activation relative to fenofibrate is 26.

In the case of `CCc1cc(C(=O)O)c2c(C(C)C)nn(-c3ccc(I)cc3)c2n1`, the activation relative to fenofibrate in data set [1] stood at 111. This compound registered an EC50 in [2] of 1760 nM.

In data set [1], `CCc1cc(C(=O)O)c2c(C(C)C)nn(-c3ccc(Br)cc3)c2n1` gave an activation relative to fenofibrate of 251. The compound also returned a 50% effective concentration (EC50) in [2] of 1230 nM.

In the case of `CCC(Cc1cc(C)nc2c1c(C(C)C)nn2-c1ccc(F)cc1)C(=O)O` (stereo not drawn), the activation relative to fenofibrate in data set [1] was determined as 1.53.

`CCc1cc(C(=O)O)c2c(C3CCCC3)nn(-c3ccc(Cl)cc3)c2n1` had an activation relative to fenofibrate in [1] of 78.2.

In the case of `O=C(O)c1cc(C2CC2)nc2c1c(C1CCCC1)nn2-c1ccc(Cl)cc1`, the activation relative to fenofibrate in data set [1] worked out at 76.8.

On to `CC(C)c1nn(-c2ccc(Br)cc2)c2nc(C3CC3)cc(C(=O)O)c12`, for which the activation relative to fenofibrate in data set [1] amounted to 199. Also, the response in [2] was half-maximal at 1980 nM (EC50).

For `CCc1cc(C(=O)O)c2c(C(CC)CC)nn(-c3ccc(Cl)cc3)c2n1`, the activation relative to fenofibrate in data set [1] was determined as 213. Also, the concentration for a half-maximal effect (EC50) in data set [2] was determined as 1240 nM.

In data set [1], `CCC(CC)c1nn(-c2ccc(Cl)cc2)c2nc(C)cc(C(=O)O)c12` registered an activation relative to fenofibrate of 183. Also, the EC50 in [2] is > 3570 nM.

In the case of `CCc1cc(C(=O)O)c2c(C(C)C)nn(-c3cccc(Cl)c3)c2n1`, in data set [1], the activation relative to fenofibrate stood at 192. Moreover, in data set [2], the EC50 was > 2270 nM.

With `CC(C)c1nn(-c2ccc(F)cc2)c2ncc(C(=O)O)c(Cl)c12`, the activation relative to fenofibrate in data set [1] is 6.21.

In [1], `CCC(CC)c1nn(-c2ccc(F)cc2)c2nc(C)cc(C(=O)O)c12` gave an activation relative to fenofibrate of 205. The compound further displayed an EC50 in data set [2] of 1450 nM.

Take `CC(C)c1nn(-c2ccc(F)cc2)c2nc(C3CC3)cc(C(=O)O)c12`: in data set [3], the fold change (FC) is 151.

For the compound `Cc1cc(C(=O)O)c2c(C(C)(C)C)nn(-c3ccc(Cl)cc3)c2n1`, in [1], the activation relative to fenofibrate came to 2.26. Also, the inhibition result in data set [4] was “inactive”.

As for `Cc1cc(C(=O)O)c2c(C(C)C)nn(-c3ccc(F)cc3)c2n1`, the activation relative to fenofibrate in data set [1] is 79.2. This compound also registered an EC50 in data set [2] of 2060 nM.

With `Cc1cc(C(=O)O)c2c(C(C)C)nn(-c3ccc(I)cc3)c2n1`, in data set [1], the activation relative to fenofibrate was 111. Further, in data set [2], the midpoint of the response, the EC50, lay at 2410 nM.

In data set [1], `CC(C)(Sc1ccc(CCN(CCCCC2CCCCC2)C(=O)NC2CCCCC2)cc1)C(=O)O` showed an activation relative to fenofibrate of 200.

Regarding `CCc1cc(C(=O)O)c2c(C(C)C)nn(-c3ccc(Cl)cc3)c2n1`, in data set [1], the activation relative to fenofibrate was 196. Also, in data set [2], the concentration for a half-maximal effect (EC50) is 1390 nM.

With `O=C(O)c1cc(C2CC2)nc2c1c(C1CCC1)nn2-c1ccc(Cl)cc1`, the activation relative to fenofibrate in data set [1] was found to be 88.3.

For the compound `Cc1cc(C(=O)O)c2c(C(C)C)nn(-c3ccc(Cl)c(Cl)c3)c2n1`, in [1], the activation relative to fenofibrate was 51.

`CCC(C)c1nn(-c2ccc(Cl)cc2)c2nc(C3CC3)cc(C(=O)O)c12` (stereo not drawn) returned an activation relative to fenofibrate in data set [1] of 224. For the same compound, the EC50 in [2] was 460 nM.

In the case of `Cc1cc(C(=O)O)c2c(C(C)C)nn(-c3ccc(Br)cc3)c2n1`, the activation relative to fenofibrate in [1] worked out at 85.2. Also, the EC50 in data set [2] is > 4010 nM.

Regarding `Cc1cc(C(=O)O)c2c(C(C)C)nn(-c3cccc(Cl)c3)c2n1`, in [1], the activation relative to fenofibrate was 96.7.

In turn, `Cc1cc(C(=O)O)c2c(C(C)C)nn(-c3cccc(OCc4ccccc4)c3)c2n1` displayed an activation relative to fenofibrate in data set [1] of 47.4.

In data set [1], `Cc1cc(C(=O)O)c2c(C3CCCC3)nn(-c3ccc(Cl)cc3)c2n1` registered an activation relative to fenofibrate of 64.8.

Consider `Cc1cc(C(=O)[O-])c2c(C(C)C)nn(-c3ccc(Cl)cc3)c2n1.[Na+]`, for which, in data set [5], the solubility at 10 min, 100 µM is > 95 µM. Further, the Papp A→B at 2 h, 25 µM in [6] is 22.5 ×10⁻⁶ cm/s. The PPB in [7] was 99.7%; in [8], 98.9%. Moreover, the Stability stood at 91% in data set [9] and 92% in [10].

For `CCC(C)c1nn(-c2ccc(Cl)cc2)c2nc(C)cc(C(=O)O)c12` (stereo not drawn), the activation relative to fenofibrate in data set [1] was determined as 176. Also, the EC50 in data set [2] is 680 nM.

Values taken from ChEMBL document CHEMBL4385646, “Structural development of 1H-pyrazolo-[3,4-b]pyridine-4-carboxylic acid derivatives as human peroxisome proliferator-activated receptor alpha (PPARα)-selective agonists” (Bioorg Med Chem Lett, 2019).
